The test system of experiment [1] is dengue virus type 1. Briefly: Antiviral activity against Dengue virus 1 infected in african green monkey Vero cells assessed as decrease in viral RNA synthesis after 24 hrs by luciferase reporter gene assay. In kind it is functional, organism-based. In short, it runs like this: (§1)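 Stable Rluc-Neo-Rep replicon-bearing Vero cells (DENV-1 or WNV; kept in DMEM/10% FBS with 1 mg/ml G418, 37°C, 5% CO₂) treated with Cs at ≤8 μM. Read-out is replicon Renilla luciferase, and 50% effective concentration is taken from the dose response.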
(Reporter assays use an easily measured gene product as a stand-in for the process of interest.)

Experiment [2] has as its system West Nile virus. The experiment is described as follows: Antiviral activity against West Nile virus infected in african green monkey Vero cells assessed as decrease in viral RNA synthesis after 24 hrs by luciferase reporter gene assay. In kind it is functional, organism-based. In short, it runs like this: as §1
The subject of experiment [3] is West Nile virus. Briefly: Antiviral activity against West Nile virus infected in human Huh7.5 cells assessed as decrease in viral RNA synthesis at 8 uM after => 20 hrs by luciferase reporter gene assay. The following applies: Huh-7, 20 h. In kind it is functional. In short, it runs like this: (§2)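 Rluc2A-Rep replicon RNA (10 μg; WNV or DENV-1) electroporated into Huh-7.5 cells, seeded at 4 × 10⁵/well, then treated at once with 8 μM Cs or 1% ethanol. Cells washed with cold PBS and lysed at time points, and lysates frozen at −80°C. Luciferase read on 20 μl lysate. Early signal (1–10 h p.t.) reflects translation and later signal (>10 h) reflects RNA replication.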

For experiment [4], the system named is dengue virus type 1. The experiment is described as follows: Antiviral activity against Dengue virus 1 infected in human Huh7.5 cells assessed as decrease in viral RNA synthesis at 8 uM after => 20 hrs by luciferase reporter gene assay. In kind it is functional. The conditions noted are these: Huh-7, 20 h. The gist of the method: as §2
The subject of experiment [5] is West Nile virus. Briefly: Antiviral activity against West Nile virus infected in CyPA-deficient human Huh7.5 cells assessed as decrease in viral replication at 4 uM after 24 hrs by luciferase reporter gene assay. In kind it is functional. The conditions noted are these: Huh-7, 24 h. The gist of the method:
(§3)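 Huh-7.5 shRNA lines (CyPA knockdown sh-A and control sh-Fluc; puromycin 1 μg/ml) seeded at 2 × 10⁴/well and infected 24 h later with WNV VLP at 1 FFU/cell. Cs (0, 4 or 8 μM) or 1% ethanol added at once. Luciferase read at 24 h p.i. and expressed as % of ethanol-treated sh-Fluc. Mean ± SD of three independent experiments.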

In experiment [6] the test system is West Nile virus. Briefly: Antiviral activity against West Nile virus infected in CyPA-deficient human Huh7.5 cells assessed as decrease in viral replication at 8 uM after 24 hrs by luciferase reporter gene assay. The conditions noted are these: Huh-7, 24 h. It is filed as functional. The gist of the method: as §3
The test system of experiment [7] is West Nile virus. Briefly: Antiviral activity against West Nile virus infected in human Huh7.5 cells assessed as decrease in viral replication at 8 uM after 24 hrs by luciferase reporter gene assay. It is filed as functional. The following applies: Huh-7, 24 h. In short, it runs like this: as §3
The subject of another experiment is Yellow fever virus. Briefly: microbe, parasite or virus in culture. The conditions noted are these: Huh-7, 20 h. In kind it is functional.

Molecules are shown by their SMILES.

For `C/C=C/C[C@@H](C)[C@@H](O)[C@H]1C(=O)N[C@@H](CC)C(=O)N(C)CC(=O)N(C)[C@@H](CC(C)C)C(=O)N[C@@H](C(C)C)C(=O)N(C)[C@@H](CC(C)C)C(=O)N[C@@H](C)C(=O)N[C@H](C)C(=O)N(C)[C@@H](CC(C)C)C(=O)N(C)[C@@H](CC(C)C)C(=O)N(C)[C@@H](C(C)C)C(=O)N1C` [CYCLOSPORINE], the concentration for half-maximal inhibition (IC50) is ≤ 0.5 µM in the experiment with dengue virus type 1 [1] and 8 µM in the experiment on West Nile virus [2]. Further, the inhibition at 8 µM in the experiment on West Nile virus [3] is ≥ 70%; in the experiment on dengue virus type 1 [4] it was ≥ 70%; in the experiment on West Nile virus [6] it was 2%; with West Nile virus [7], 4%; with Yellow fever virus it was ≥ 70%. In the experiment with West Nile virus [5], the inhibition at 4 µM amounted to 10%.

As a reminder, the IC50 is the point on the concentration scale where inhibition reaches its midpoint. What is called inhibition is the percentage by which the read-out fell short of the control.

(Values after ChEMBL document CHEMBL1649528 (Antimicrob Agents Chemother, 2009).)
